Assay results reported in ChEMBL document CHEMBL1124476, “1-(2-aminoethyl)-6-aryl-4H- [1,2,4]triazolo[4,3-a][1,4]benzodiazepines with diuretic and natriuretic activity” (J Med Chem, 1989).

How the values were obtained:
[1] = Diuretic activity at 40 mg/kg (screening dose-55.2 umol/kg) in […] in a one stage experiment; T/C = urine vol of treated rats / urine vol of control rats; format: functional
Outline: (§1)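 40 mg/kg given by gavage in 25 mL/kg 0.9% saline with 0.5% (carboxymethyl)cellulose. Four rats per agent, two per metabolism cage; 20 controls; 5 h urine. T/C = treated/control urine volume. Stage-1 T/C of 1.66 or more leads to stage 2; product T/C1·T/C2 of 3.34 or more counts as active.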

[2] = Diuretic activity at 40 mg/kg (screening dose-55.2 umol/kg) in […] in a two stage experiment; T/C1.2 = urine vol of treated rats / urine vol of control rats; format: functional; outline: as §1
[3] = Diuretic activity at 40 mg/kg (screening dose 88.2 umol/kg) in […] in a one stage experiment; T/C = urine vol of treated rats / urine vol of control rats; format: functional; outline: as §1
Rattus norvegicus [4] = assay: Mean excretion of chloride in conscious rats at a dose of 10 mg/kg given orally; format: ADME, organism-based; design: dose 10 mg/kg, route oral; settings: in vivo, po
Outline: (§2)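 Secondary dose-response in male Sprague-Dawley rats (~160 g), fasted and hydrated as in the primary screen. Oral gavage at 0.3-100 mg/kg in 25 mL/kg saline/0.5% CMC, three cages of two rats per dose. Urine collected 5 h; Na, K, Cl, HCO3 measured. Values are mean excretion (mequiv), compared with controls at P < 0.05.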

Rattus norvegicus [5] = assay: Mean excretion of potassium in conscious rats at a dose of 0.3 mg/kg given orally; format: ADME, organism-based; design: dose 0.3 mg/kg, route oral; settings: in vivo, po; outline: as §2
Rattus norvegicus [6] = species: Rattus norvegicus; assay: […]; format: ADME, organism-based, Urine; design: dose 1 mg/kg, route oral; settings: in vivo, po, 1 mg/kg
Outline: (§3)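 Dose-response test in male Sprague-Dawley rats of about 160 g, fasted 24 h, with water withheld 1½ h before and during the test. Each rat got a single gavage of 25 mL/kg 0.9% saline with 0.5% carboxymethylcellulose carrying the agent (0.3–100 mg/kg range). Rats were housed two per metabolism cage, and urine was collected for 5 h. Mean urine volume (mL) was compared with controls (P < 0.05).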

Rattus norvegicus [7] = assay: Mean excretion of chloride in conscious rats at a dose of 30 mg/kg given orally; format: ADME, organism-based; design: dose 30 mg/kg, route oral; settings: in vivo, po; outline: as §2
Rattus norvegicus [8] = assay: Mean excretion of […] in conscious rats at a dose of 1.0 mg/kg given orally; format: ADME, organism-based; design: dose 1 mg/kg, route oral; settings: in vivo, po
Outline: (§4)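 Male Sprague-Dawley rats, about 160 g, fasted 24 h and water withheld 1 1/2 h beforehand; food and water withheld during the test. Dosing by gavage with 25 mL/kg 0.9% saline containing 0.5% (carboxymethyl)cellulose, agent dissolved or suspended. Three cages of two rats each per dose, held in metabolism cages. Urine collected over 5 h. Volume given in mL, Na+ in mequiv. Significance versus control at P < 0.05.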

Rattus norvegicus [9] = assay: Mean excretion of potassium in conscious rats at a dose of 10 mg/kg given orally; format: ADME, organism-based; design: dose 10 mg/kg, route oral; settings: in vivo, po; outline: as §2
Rattus norvegicus [10] = assay: Mean excretion of potassium in conscious rats at a dose of 3.0 mg/kg given orally; format: ADME, organism-based; design: dose 3 mg/kg, route oral; settings: in vivo, po; outline: as §2
Rattus norvegicus [11] = assay: Mean excretion of Cl- in conscious rats at a dose of 0.3 mg/kg given orally; format: ADME, organism-based, Urine; design: dose 0.3 mg/kg, route oral; settings: in vivo, po; outline: as §3
Rattus norvegicus [12] = species: Rattus norvegicus; assay: […]; format: ADME, organism-based, Urine; design: dose 0.3 mg/kg, route oral; settings: in vivo, po, 0.3 mg/kg; outline: as §3
Rattus norvegicus [13] = species: Rattus norvegicus; assay: […]; format: ADME, organism-based, Urine; design: dose 100 mg/kg, route oral; settings: in vivo, po, 100 mg/kg; outline: as §4
Rattus norvegicus [14] = assay: Mean excretion of sodium in conscious rats at a dose of 100 mg/kg given orally; format: ADME, organism-based; design: dose 100 mg/kg, route oral; settings: in vivo, po; outline: as §4
Rattus norvegicus [15] = assay: Mean excretion of sodium in conscious rats at a dose of 3.0 mg/kg given orally; format: ADME, organism-based; design: dose 3 mg/kg, route oral; settings: in vivo, po; outline: as §4
Rattus norvegicus [16] = assay: Mean excretion of chloride in conscious rats at a dose of 100 mg/kg given orally; format: ADME, organism-based; design: dose 100 mg/kg, route oral; settings: in vivo, po; outline: as §2
Rattus norvegicus [17] = species: Rattus norvegicus; assay: […]; format: ADME, organism-based, Urine; design: dose 3 mg/kg, route oral; settings: in vivo, po, 3 mg/kg; outline: as §4
Rattus norvegicus [18] = assay: Mean excretion of potassium in conscious rats at a dose of 1.0 mg/kg given orally; format: ADME, organism-based; design: dose 1 mg/kg, route oral; settings: in vivo, po; outline: as §2
Rattus norvegicus [19] = assay: Mean excretion of potassium in conscious rats at a dose of 30 mg/kg given orally; format: ADME, organism-based; design: dose 30 mg/kg, route oral; settings: in vivo, po; outline: as §2
Rattus norvegicus [20] = assay: Mean excretion of potassium in conscious rats at a dose of 100 mg/kg given orally; format: ADME, organism-based; design: dose 100 mg/kg, route oral; settings: in vivo, po; outline: as §2
Rattus norvegicus [21] = assay: Mean excretion of chloride in conscious rats at a dose of 1.0 mg/kg given orally; format: ADME, organism-based; design: dose 1 mg/kg, route oral; settings: in vivo, po; outline: as §2
Rattus norvegicus [22] = assay: Mean excretion of chloride in conscious rats at a dose of 3.0 mg/kg given orally; format: ADME, organism-based; design: dose 3 mg/kg, route oral; settings: in vivo, po; outline: as §2
Rattus norvegicus [23] = assay: Mean excretion of sodium in conscious rats at a dose of 30 mg/kg given orally; format: ADME, organism-based; design: dose 30 mg/kg, route oral; settings: in vivo, po; outline: as §4
[24] = Diuretic activity at 40 mg/kg (screening dose-88.2 uM/Kg) in […] in a two stage experiment; T/C1.2 = urine vol of treated rats / urine vol of control rats; format: functional; outline: as §1
Rattus norvegicus [25] = assay: Mean excretion of sodium in conscious rats at a dose of 10 mg/kg given orally; format: ADME, organism-based; design: dose 10 mg/kg, route oral; settings: in vivo, po; outline: as §4
Rattus norvegicus [26] = species: Rattus norvegicus; assay: […]; format: ADME, organism-based, Urine; design: dose 10 mg/kg, route oral; settings: in vivo, po, 10 mg/kg; outline: as §4
Rattus norvegicus [27] = assay: Mean excretion of sodium in conscious rats at a dose of 0.3 mg/kg given orally; format: ADME, organism-based; design: dose 0.3 mg/kg, route oral; settings: in vivo, po; outline: as §4
Rattus norvegicus [28] = species: Rattus norvegicus; assay: […]; format: ADME, organism-based, Urine; design: dose 30 mg/kg, route oral; settings: in vivo, po, 30 mg/kg; outline: as §4
[29] = Diuretic activity at 40 mg/kg (screening dose-61.6 umol/kg) in […] in a one stage experiment; T/C = urine vol of treated rats / urine vol of control rats; format: functional; outline: as §1
[30] = Diuretic activity at 40 mg/kg (screening dose-100.8 umol/kg) in […] in a one stage experiment; T/C = urine vol of treated rats / urine vol of control rats; format: functional; outline: as §1

For `CN(C)CCc1nnc2n1-c1ccc(Cl)cc1C(c1ccccc1)=NC2`, the “T/C 1” value [1] was 1.66 and the “T/C 1.2” value [2] was 3.04.
For `CSc1ccc2c(c1)C(c1ccccc1)=NCc1nnc(C(CN(C)C)c3ccccc3)n1-2` (stereo not given), the “T/C 1” value [3] was 2.29, the “Mean excretion of Cl-” value (Rattus norvegicus [4]) was 1.28 m equiv and the “Mean excretion of K+” value (Rattus norvegicus [5]) was 0.31 m equiv. For the same molecule, the Mean urine volume (Rattus norvegicus [6]) was 5.12 mL, the “Mean excretion of Cl-” value (Rattus norvegicus [7]) was 1.69 m equiv and the “Mean excretion of Na+” value (Rattus norvegicus [8]) was 0.94 m equiv. For the same molecule, the “Mean excretion of K+” value (Rattus norvegicus [9]) was 0.23 m equiv, the “Mean excretion of K+” value (Rattus norvegicus [10]) was 0.36 m equiv and the “Mean excretion of Cl-” value (Rattus norvegicus [11]) was 0.76 m equiv. For the same molecule, the Mean urine volume (Rattus norvegicus [12]) was 3.92 mL, the Mean urine volume (Rattus norvegicus [13]) was 14.14 mL and the “Mean excretion of Na+” value (Rattus norvegicus [14]) was 2.52 m equiv. The “Mean excretion of Na+” value (Rattus norvegicus [15]) was 0.91 m equiv, the “Mean excretion of Cl-” value (Rattus norvegicus [16]) was 2.17 m equiv and the Mean urine volume (Rattus norvegicus [17]) was 5.2 mL. The “Mean excretion of K+” value (Rattus norvegicus [18]) was 0.31 m equiv, the “Mean excretion of K+” value (Rattus norvegicus [19]) was 0.25 m equiv and the “Mean excretion of K+” value (Rattus norvegicus [20]) was 0.28 m equiv. For the same molecule, the “Mean excretion of Cl-” value (Rattus norvegicus [21]) was 0.89 m equiv, the “Mean excretion of Cl-” value (Rattus norvegicus [22]) was 0.9 m equiv and the “Mean excretion of Na+” value (Rattus norvegicus [23]) was 1.87 m equiv. For the same molecule, the “T/C 1.2” value [24] was 6.6, the “Mean excretion of Na+” value (Rattus norvegicus [25]) was 1.39 m equiv and the Mean urine volume (Rattus norvegicus [26]) was 6.83 mL. The “Mean excretion of Na+” value (Rattus norvegicus [27]) was 0.88 m equiv and the Mean urine volume (Rattus norvegicus [28]) was 10.39 mL.
For `Clc1ccc2c(c1)C(c1ccccc1)=NCc1nnc(C(CN3CCN(c4ccccc4)CC3)c3ccccc3)n1-2.O=C(O)C(=O)O` (stereo not given), the “T/C 1” value [29] was 0.95.
With `C=C(c1ccccc1)c1nnc2n1-c1ccc(Cl)cc1C(c1ccccc1)=NC2` the “T/C 1” value [30] was 0.76.
